According to ChEMBL document CHEMBL4373727, “Thienopyrimidinone Derivatives That Inhibit Bacterial tRNA (Guanine37-N1)-Methyltransferase (TrmD) by Restructuring the Active Site with a Tyrosine-Flipping Mechanism” (J Med Chem, 2019):
≈ marks a conversion by molar mass, not a printed value. Calls of active or inactive are those of the source. Unless noted, the calls are words filed in the database; no cut-off is given here.

Experiments:
[1] = molecular target: T1, tRNA (guanine-N(1)-)-methyltransferase (Pseudomonas aeruginosa (strain ATCC 15692 / DSM 22644 / CIP 104116 / JCM14847 / LMG 12228 / 1C / PRS 101 / PAO1), UniProt Q9HXQ1); assay: (§1) Inhibition of Pseudomonas aeruginosa tRNA (guanine(37)-N1)-methyltransferase (Leu5 to Asp25 residues) expressed in Escherichia coli BL21 (DE3) Rosetta T1R cells assessed as reduction in S-adenosyl-L-homocysteine production preincubated for 15 mins followed by 1.5 uM of tRNALeu(CAG) substrate and SAM addition and measured after 45 mins by MTase-Glo assay
T1 sequence (Q9HXQ1 whole entry): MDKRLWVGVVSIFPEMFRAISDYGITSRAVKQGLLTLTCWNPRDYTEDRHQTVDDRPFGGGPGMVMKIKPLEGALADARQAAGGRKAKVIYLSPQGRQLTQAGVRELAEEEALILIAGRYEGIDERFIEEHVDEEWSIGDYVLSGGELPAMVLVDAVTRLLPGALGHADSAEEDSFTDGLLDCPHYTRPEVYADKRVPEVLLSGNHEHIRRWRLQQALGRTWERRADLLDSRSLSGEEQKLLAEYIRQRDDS
Procedure, shortened: (§2)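 MTase-Glo luminescence assay. 8 nM TrmD preincubated 15 min at ambient temperature with serially diluted inhibitor (0–500 μM) in 50 mM Tris-HCl pH 8.0, 80 mM NaCl, 1 mM MgCl2, 0.5 mM DTT, 0.01% Triton X-100. Reaction with 2 μM SAM and tRNALeu(CAG), 45 min at 37 °C. Detection 30 min in the dark, SAH read against a standard curve. IC50 by nonlinear regression. Two independent experiments in duplicate.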

Staphylococcus aureus [2] = assay: Antibacterial activity against methicillin-resistant Staphylococcus aureus ATCC 43300 at 100 uM incubated for 24 hrs; type: functional, organism-based
Procedure, shortened: (§3)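 Single-concentration growth screen: 100 μM test compound with log-phase bacteria at about 5×10^5 cells/mL. Incubation 24 h at 37 °C. Growth read by OD600 and given as percent of untreated control. MRSA was grown in cation-adjusted Mueller–Hinton broth. M. smegmatis was grown in complete Middlebrook 7H9. Ampicillin and kanamycin served as positive controls.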

Enterococcus faecalis [3] = assay: Antibacterial activity against Enterococcus faecalis ATCC 51299 at 100 uM incubated for 24 hrs; type: functional, organism-based
Procedure, shortened: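 Single-concentration screen in brain heart infusion broth. Log-phase cells at ~5×10^5 cells/mL were grown with 100 μM compound for 24 h at 37 °C. Growth was read as OD600 and expressed as a percentage of untreated wells. DMSO and blank controls were included.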

Streptococcus pneumoniae [4] = assay: Antibacterial activity against Streptococcus pneumoniae ATCC 49619 at 100 uM incubated for 24 hrs; type: functional, organism-based
Procedure, shortened: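 Single 100 μM screen in MH medium with 3% defibrinated sheep blood at 37 °C under 5% CO2, ~5×10^5 cells/mL, 24 h.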

[5] = system: Mycolicibacterium smegmatis; assay: Antibacterial activity against Mycolicibacterium smegmatis MC2 155 at 100 uM incubated for 24 hrs; type: functional, organism-based; procedure, shortened: as §3
[6] = system: Mycobacterium tuberculosis; assay: Antibacterial activity against Mycobacterium tuberculosis ATCC 27294 at 100 uM incubated for 7 days; type: functional, organism-based
Pseudomonas aeruginosa [7] = assay: Antibacterial activity against Pseudomonas aeruginosa PA14 incubated for 24 hrs by serial broth microdilution method; type: functional, organism-based
Procedure, shortened: (§4)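 Log-phase cultures from four colonies grown overnight at 37 °C, inoculated at ~5×10^5 cells/mL in cation-adjusted Mueller–Hinton broth with serially diluted compound. Grown 24 h at 37 °C, then OD600 read. MIC50/MIC90 are the concentrations giving 50%/90% growth inhibition relative to drug-free controls. Two independent experiments in duplicate.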

Acinetobacter baumannii [8] = assay: Antibacterial activity against Acinetobacter baumannii ATCC 17961 incubated for 24 hrs by serial broth microdilution method; type: functional; procedure, shortened: as §4
Klebsiella pneumoniae [9] = assay: Antibacterial activity against Klebsiella pneumoniae ATCC 13883 incubated for 24 hrs by serial broth microdilution method; type: functional, organism-based; procedure, shortened: as §4
Salmonella enteritidis [10] = assay: Antibacterial activity against Salmonella enteritidis ATCC 13076 incubated for 24 hrs by serial broth microdilution method; type: functional; procedure, shortened: as §4
Escherichia coli [11] = assay: Antibacterial activity against Escherichia coli BW25113 incubated for 24 hrs by serial broth microdilution method; type: functional, organism-based; procedure, shortened: as §4
Staphylococcus aureus [12] = assay: Antibacterial activity against methicillin-resistant Staphylococcus aureus ATCC 43300 incubated for 24 hrs by serial broth microdilution method; type: functional
Procedure, shortened: (§5)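 Growth read by OD600. MRSA in cation-adjusted Mueller–Hinton broth, M. smegmatis in complete 7H9. MIC50 and MIC90 are 50% and 90% growth inhibition versus drug-free controls. Two independent experiments, each in duplicate.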

Enterococcus faecalis [13] = assay: Antibacterial activity against Enterococcus faecalis ATCC 51299 incubated for 24 hrs by serial broth microdilution method; type: functional, organism-based
Procedure, shortened: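 Broth microdilution in brain heart infusion broth, ~5×10^5 cells/mL log-phase inoculum, serial compound dilutions, 24 h at 37 °C, OD600 read-out. MIC50/MIC90 are the concentrations giving 50%/90% growth inhibition relative to drug-free controls. Two independent experiments in duplicate.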

Streptococcus pneumoniae [14] = assay: Antibacterial activity against Streptococcus pneumoniae ATCC 49619 incubated for 24 hrs by serial broth microdilution method; type: functional
Procedure, shortened: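 Cultured in MH medium plus 3% defibrinated sheep blood at 37 °C, 5% CO2. Log-phase inoculum ~5×10^5 cells/mL was exposed to serial compound dilutions for 24 h. MIC50/MIC90 are relative to drug-free controls. Two independent experiments in duplicate.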

Erythrocyte = assay: Hemolytic activity in human RBC at 100 uM measured after 1 hr; type: ADME, cell-based
Procedure, shortened: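 Fresh human RBCs were PBS-washed and resuspended to OD600 24, then mixed 1:1 by volume with compound serially diluted in PBS. Incubated 1 h at 37 °C without shaking and centrifuged at 1000g for 15 min. Triton X-100 served as positive control. Run in triplicate.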

[15] = molecular target: T2, tRNA (guanine-N(1)-)-methyltransferase (Pseudomonas aeruginosa (strain ATCC 15692 / DSM 22644 / CIP 104116 / JCM14847 / LMG 12228 / 1C / PRS 101 / PAO1)) (UniProt Q9HXQ1); assay: Binding affinity to Pseudomonas aeruginosa tRNA (guanine(37)-N1)-methyltransferase (Leu5 to Asp25 residues) expressed in Escherichia coli BL21 (DE3) Rosetta T1R cells assessed as thermal stabilization of protein by measuring change in melting temperature at 0.1 mM by SYPRO orange based thermal shift assay
T2 sequence (whole entry): T1 sequence (Q9HXQ1 whole entry)
Procedure, shortened: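 Thermal shift: 4 μM TrmD with 5× SYPRO Orange and ligand in 50 mM Tris-HCl pH 8, 150 mM NaCl, 1 mM MgCl2, 1 mM DTT, 0.05% Tween-20. Buffer-only control. Heated from 25 to 95 °C in a real-time PCR instrument, and Tm taken as the unfolding midpoint. Ligand levels: SAH 2 mM, inhibitors 0.1 mM.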

[16] = molecular target: T2, tRNA (guanine-N(1)-)-methyltransferase (Pseudomonas aeruginosa (strain ATCC 15692 / DSM 22644 / CIP 104116 / JCM14847 / LMG 12228 / 1C / PRS 101 / PAO1)); assay: as §1, with “production up to 50 uM” for “production”; procedure, shortened: as §2
[17] = system: Mycolicibacterium smegmatis; assay: Antibacterial activity against Mycolicibacterium smegmatis MC2 155 incubated for 24 hrs by serial broth microdilution method; type: functional; details: MC2 155, 24 h; procedure, shortened: as §5
[18] = system: Mycobacterium tuberculosis; assay: Antibacterial activity against Mycobacterium tuberculosis ATCC 27294 incubated for 7 days by broth dilution method; type: functional; details: ATCC 27294, 168 h
Procedure, shortened: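 M. tuberculosis ATCC 27294 in complete 7H9 with 0.05% Tween 80, 0.5% glycerol and 10% ADC. Mid-log cells adjusted to OD600 0.1 and added 1:1 to 2-fold serial compound dilutions (highest 100 μM). Incubated 7 d at 37 °C with shaking at 80 rpm, then OD600 read. Isoniazid positive control. MIC50/MIC90 versus drug-free controls. Biological duplicates.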

Pseudomonas aeruginosa [19] = assay: Bactericidal activity against Pseudomonas aeruginosa PA14 assessed as reduction in CFU at 1 to 4 times MIC90 incubated for 24 hrs; type: functional, organism-based
Acinetobacter baumannii [20] = assay: Bactericidal activity against Acinetobacter baumannii ATCC 17961 assessed as reduction in CFU at 1 to 4 times MIC90 incubated for 24 hrs; type: functional; details: ATCC 17961, 24 h, read-out: MBC99.9
Klebsiella pneumoniae [21] = assay: Bactericidal activity against Klebsiella pneumoniae ATCC 13883 assessed as reduction in CFU at 1 to 4 times MIC90 incubated for 24 hrs; type: functional, organism-based
Salmonella enteritidis [22] = assay: Bactericidal activity against Salmonella enteritidis ATCC 13076 assessed as reduction in CFU at 1 to 4 times MIC90 incubated for 24 hrs; type: functional, Salmonella enterica subsp. enterica serovar Enteritidis; details: Salmonella enterica, ATCC 13076, 24 h; read-out: MBC99.9
Escherichia coli [23] = assay: Bactericidal activity against Escherichia coli BW25113 assessed as reduction in CFU at 1 to 4 times MIC90 incubated for 24 hrs; type: functional, organism-based
Staphylococcus aureus [24] = assay: Bactericidal activity against methicillin-resistant Staphylococcus aureus ATCC 43300 assessed as reduction in CFU at 1 to 4 times MIC90 incubated for 24 hrs; type: functional; details: ATCC 43300, 24 h, read-out: MBC99.9
Enterococcus faecalis [25] = assay: Bactericidal activity against Enterococcus faecalis ATCC 51299 assessed as reduction in CFU at 1 to 4 times MIC90 incubated for 24 hrs; type: functional, organism-based
Streptococcus pneumoniae [26] = assay: Bactericidal activity against Streptococcus pneumoniae ATCC 49619 assessed as reduction in CFU at 1 to 4 times MIC90 incubated for 24 hrs; type: functional; details: ATCC 49619, 24 h, read-out: MBC99.9
[27] = system: Mycolicibacterium smegmatis; assay: Bactericidal activity against Mycolicibacterium smegmatis MC2 155 assessed as reduction in CFU at 1 to 4 times MIC90 incubated for 24 hrs; type: functional; details: MC2 155, 24 h, read-out: MBC99.9
[28] = Salmonella enterica, ATCC 13076, 24 h

SMILES: Cl.NCCCCCNCc1ccc(CNC(=O)c2csc3nc[nH]c(=O)c23)cc1
- IC50 [1]: 110 nM
- Activity (Staphylococcus aureus [2]): inactive
- Activity (Enterococcus faecalis [3]): inactive
- Activity (Streptococcus pneumoniae [4]): inactive
- Activity [5]: inactive
- Activity [6]: inactive
- Activity (Pseudomonas aeruginosa [7]): inactive
- Activity (Acinetobacter baumannii [8]): inactive
- Activity (Klebsiella pneumoniae [9]): inactive
- Activity (Salmonella enteritidis [10]; Salmonella enterica subsp. enterica serovar Enteritidis): inactive
- Activity (Escherichia coli [11]): inactive
- Activity (Staphylococcus aureus [12]): inactive
- Activity (Enterococcus faecalis [13]): inactive
- Activity (Streptococcus pneumoniae [14]): inactive
- Activity (Erythrocyte): Non-Toxic

SMILES: CCCCCCCCNCc1ccc(CNC(=O)c2csc3ncnc(OC)c23)cc1
- ΔTm [15]: 1 to 2 °C
- Activity (Erythrocyte): Non-Toxic
- inhibition [16]: inactive

SMILES: CCCCCCCCCCCCNCc1ccc(CNC(=O)c2csc3nc[nH]c(=O)c23)cc1
- IC50 [1]: 380 nM
- Activity (Staphylococcus aureus [2]): Active
- Activity (Enterococcus faecalis [3]): Active
- Activity (Streptococcus pneumoniae [4]): Active
- Activity [5]: Active
- Activity [6]: Active
- MIC50 (Pseudomonas aeruginosa [7]): inactive
- MIC90 (Pseudomonas aeruginosa [7]): inactive
- MIC50 (Acinetobacter baumannii [8]; ATCC 17961, 24 h): 75 µM (≈ 36.2 µg/mL)
- MIC90 (Acinetobacter baumannii [8]; ATCC 17961, 24 h): 99 µM (≈ 47.8 µg/mL)
- MIC50 (Klebsiella pneumoniae [9]): inactive
- MIC90 (Klebsiella pneumoniae [9]): inactive
- MIC50 (Salmonella enteritidis [10]; [28]): > 100 µM
- MIC90 (Salmonella enteritidis [10]; [28]): > 100 µM
- MIC50 (Escherichia coli [11]): inactive
- MIC90 (Escherichia coli [11]): inactive
- MIC50 (Staphylococcus aureus [12]; ATCC 43300, 24 h): 5 µM (≈ 2.41 µg/mL)
- MIC90 (Staphylococcus aureus [12]; ATCC 43300, 24 h): 8.5 µM (≈ 4.1 µg/mL)
- MIC50 (Enterococcus faecalis [13]): inactive
- MIC90 (Enterococcus faecalis [13]): inactive
- MIC50 (Streptococcus pneumoniae [14]; ATCC 49619, 24 h): 62 µM (≈ 29.9 µg/mL)
- MIC90 (Streptococcus pneumoniae [14]; ATCC 49619, 24 h): 74 µM (≈ 35.7 µg/mL)
- MIC50 [17]: 17 µM (≈ 8.21 µg/mL)
- MIC90 [17]: 23 µM (≈ 11.1 µg/mL)
- MIC50 [18]: 44 µM (≈ 21.2 µg/mL)
- MIC90 [18]: 88 µM (≈ 42.5 µg/mL)
- MBC99.9 (Pseudomonas aeruginosa [19]): inactive
- MBC (Acinetobacter baumannii [20]): > 100 µM
- MBC99.9 (Klebsiella pneumoniae [21]): inactive
- MBC (Salmonella enteritidis [22]): > 100 µM
- MBC99.9 (Escherichia coli [23]): inactive
- MBC (Staphylococcus aureus [24]): 34 µM (≈ 16.4 µg/mL)
- MBC99.9 (Enterococcus faecalis [25]): inactive
- MBC (Streptococcus pneumoniae [26]): > 100 µM
- MBC [27]: 69 µM (≈ 33.3 µg/mL)
